# Activity calls are given as the source filed them. The rule behind the calls is not given here.
# Experiments:
# [1] = tested on: Mus musculus; assay: Antidiabetic activity in KK-Ay mouse assessed as effect on LDL level at 5 mg/kg, […] by ELISA (reference value: 1.11 +/- 0.24 mM); format: functional
# [2] = tested on: HepG2; assay: Increase in glucose consumption in human HepG2 cells at 20 uM measured after 24 hrs; format: functional, cell-based
# Summary of the method: (§1)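 HepG2 cells treated 24 h at the indicated concentrations; RGZ as reference. Supernatants used for glucose consumption and lactate release; lysed cells used for ATP, normalized to protein content. Mean ± SD of 3 or 4 separate experiments; compared with DMSO.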
# [3] = tested on: L6; assay: Increase in glucose consumption in rat L6 cells at 20 uM after 24 hrs by glucose oxidase assay; format: functional, cell-based
# Summary of the method: (§2)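 L6 myotubes treated with DMSO, compound or RGZ (20 μM) at the indicated concentrations for 24 h. Culture supernatants assayed for glucose consumption and lactate release; lysed cells assayed for ATP, normalized to protein. Mean ± SD of 3 independent experiments vs DMSO.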
# [4] = tested on: L6; assay: Induction of glycolysis in rat L6 cells assessed as reduction in cellular ATP production at 20 uM measured after 24 hrs; format: functional, cell-based; summary of the method: as §2
# [5] = tested on: Mus musculus; assay: Antidiabetic activity in KK-Ay mouse assessed as effect on AGE level at 5 mg/kg, […] by ELISA (Rvb 2.85 +/- 0.92 ug/ml); format: functional
# [6] = tested on: Mus musculus; assay: Antidiabetic activity in KK-Ay mouse assessed as effect on BUN level at 5 mg/kg, […] by ELISA (reference value: 12.8 +/- 2.97 mM); format: functional
# [7] = tested on: L6; assay: Increase in glucose consumption in rat L6 cells at 20 uM measured after 24 hrs; format: functional, cell-based; summary of the method: as §2
# [8] = tested on: Mus musculus; assay: Anti-diabetic activity in overnight fasted diabetic KK-Ay mouse assessed as increase in insulin responsiveness by measuring blood glucose at 5 mg/kg, po measured after 35 days by insulin tolerance test; format: functional, organism-based; settings: time 35.0 day
# Summary of the method: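 KK-Ay mice orally treated with 50 or 100 mg/kg compound or 5 mg/kg rosiglitazone, C57BL/6J as normal controls. After 35 days of treatment, oral glucose tolerance test and insulin tolerance test run. Blood glucose plotted against time, AUC calculated. Mean ± SD, 8-9 mice per group.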
# [9] = Effect on high fat diet-fed KK-Ay mouse model of obesity and diabetes assessed as food intake at 5 mg/kg, po (reference value: 5.67 +/- 0.55 g/day); format: ADME, organism-based; settings: in vivo
# Summary of the method: (§3)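 KK-Ay mice on lipogenic diet, with C57BL/6J mice as normal controls, dosed orally at 50 or 100 mg/kg (test) or 5 mg/kg (RGZ). Food intake (g/day), water intake (mL/day) and body weight recorded before and after treatment; body weight gain calculated. Mean±SD, 8-9 mice per group.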
# [10] = tested on: Mus musculus; assay: Antidiabetic activity in KK-Ay mouse assessed as effect on Triglycerides level at 5 mg/kg, po for 24 hrs by ELISA (reference value: 4.01 +/- 1.83 mM); format: functional
# [11] = tested on: Mus musculus; assay: Antidiabetic activity in KK-Ay mouse assessed as effect on insulin level at 5 mg/kg, […] by ELISA (reference value: 226 +/- 15.5 mU/l); format: functional
# [12] = tested on: Mus musculus; assay: Anti-diabetic activity in high fat diet-fed KK-Ay mouse model of obesity and diabetes assessed reduction in total protein level in urine at 5 mg/kg, po measured after 24 hrs; format: functional, organism-based
# Summary of the method: (§4)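 Before study end, 24-h urine collected from C57BL/6J controls and KK-Ay mice (untreated, oral 50 or 100 mg/kg compound, or 5 mg/kg rosiglitazone). Volume, glucose, total protein and microalbumin measured by kits. Mean ± SD, 8-9 mice per group, vs C57BL/6J or untreated KK-Ay.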
# [13] = Effect on high fat diet-fed KK-Ay mouse model of obesity and diabetes assessed as water intake at 5 mg/kg, po (reference value: 21.2 +/- 4.17 ml/day); format: ADME, organism-based; settings: in vivo; summary of the method: as §3
# [14] = tested on: Mus musculus; assay: Antidiabetic activity in KK-Ay mouse assessed as effect on glycosylated haemoglobin level at 5 mg/kg, po for 50 days by glucose oxidase method (reference value: 8.74 +/- 1.08%); format: functional; settings: time 50 day
# Summary of the method: (§5)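 Lipogenic-diet KK-Ay mice given 50 or 100 mg/kg compound or 5 mg/kg rosiglitazone orally for 50 days, C57BL/6J as normal controls. Fasting blood glucose, glycosylated haemoglobin, AGE, insulin, HOMA-IR, cholesterol, LDL-c, TG, serum creatinine and BUN determined. Mean ± SD, 8-9 mice per group.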
# [15] = tested on: Mus musculus; assay: Antidiabetic activity in KK-Ay mouse assessed as effect on cholesterol level at 5 mg/kg, […] by ELISA (reference value: 7.38 +/- 1.03 mM); format: functional
# [16] = tested on: HepG2; assay: Induction of glycolysis in human HepG2 cells assessed as reduction in cellular ATP production at 20 uM measured after 24 hrs; format: functional, cell-based; summary of the method: as §1
# [17] = tested on: HepG2; assay: Induction of glycolysis in human HepG2 cells assessed as increase in lactate release at 20 uM measured after 24 hrs
# [18] = tested on: L6; assay: Induction of glycolysis in rat L6 cells assessed as increase in lactate release at 20 uM measured after 24 hrs
# [19] = tested on: Mus musculus; assay: Antidiabetic activity in KK-Ay mouse assessed as reduction in fasting blood glucose level at 5 mg/kg, po for 50 days by glucose oxidase method (reference value: 13.2 +/- 2.06 mM); format: functional; settings: time 50 day; summary of the method: as §5
# [20] = tested on: Mus musculus; assay: Anti-diabetic activity in high fat diet-fed KK-Ay mouse model of obesity and diabetes assessed as reduction in microalbumin level in urine at 5 mg/kg, po measured after 24 hrs; format: functional, organism-based; summary of the method: as §4
# [21] = tested on: Mus musculus; assay: Antidiabetic activity in KK-Ay mouse assessed as effect on serum Creatinine level at 5 mg/kg, po for 24 hrs by ELISA (reference value: 124 +/- 35.1 uM); format: functional
# [22] = tested on: Mus musculus; assay: Antidiabetic activity in KK-Ay mouse assessed as effect on HOMA-IR level at 5 mg/kg, […] by ELISA (reference value: 137 +/- 18.4); format: functional
# [23] = tested on: Mus musculus; assay: Anti-diabetic activity in high fat diet-fed KK-Ay mouse model of obesity and diabetes assessed as improved pathological changes in kidney at 5 mg/kg, po by hematoxylin and eosin staining based histopathological analysis; format: functional, organism-based
# Summary of the method: (§6)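 Mice sacrificed at study end, with KK-Ay given 50 or 100 mg/kg compound or 5 mg/kg rosiglitazone orally and C57BL/6J as normal controls. Kidney and pancreas sections H&E stained, imaged at 200×, pathological changes scored. Mean ± SD of 8-9 mice per group.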
# [24] = Effect on high fat diet-fed KK-Ay mouse model of obesity and diabetes assessed as total body weight gain at 5 mg/kg, po (reference value: 43.5 +/- 5.24 g); format: ADME, organism-based; settings: in vivo; summary of the method: as §3
# [25] = tested on: Mus musculus; assay: Anti-diabetic activity in high fat diet-fed KK-Ay mouse model of obesity and diabetes assessed as improved pathological changes in pancreas at 5 mg/kg, po by hematoxylin and eosin staining based histopathological analysis; format: functional, organism-based; summary of the method: as §6
# [26] = tested on: HepG2; assay: Increase in glucose consumption in human HepG2 cells assessed as Gx/GDMSO ratio at 5 mM by glucose oxidase assay; format: functional
# Summary of the method: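 HepG2 glucose consumption screen. Test compounds at 25 μM, metformin at 5 mM. Activity expressed as ratio of glucose consumption to DMSO-treated cells (Gx/G_DMSO).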
smiles,measurement,setting,value
CN(CCOc1ccc(CC2SC(=O)NC2=O)cc1)c1ccccn1 (stereo unspecified) [ROSIGLITAZONE],Activity,[1],1.08 mM
same,Activity,[2],Active
same,Activity,[3],Active
same,Activity,[4],Dose-Dependent Effect
same,Activity,[5],1.27 µg/mL
same,Activity,[6],12 mM
same,Activity,[7],Active
same,Activity,[8],Active
same,Activity,[9],4.58 g/day
same,Activity,[10],1.84 mM
same,Activity,[11],89.3 mU/L
same,Activity,[12],Active
same,Activity,[13],6.1 mL/day
same,Activity,[14],6.09%
same,Activity,[15],8.31 mM
same,Activity,[16],Active
same,Activity,[17],Active
same,Activity,[18],Active
same,Activity,[19],7.66 mM
same,Activity,[20],Active
same,Activity,[21],51.6 µM
same,Activity,[22],30.4
same,Activity,[23],Active
same,Activity,[24],6.82 g
same,Activity,[25],Active
CN(C)C(=N)NC(=N)N [METFORMIN],Ratio,[26],1.53

# Source: ChEMBL document CHEMBL4818983, “Structure-activity relationship and hypoglycemic activity of tricyclic matrines with advantage of treating diabetic nephropathy” (Eur J Med Chem, 2020)
